APJ antag: antagonists of human APJ apelin receptor | P35414 | CHO-K1 APJ beta-arrestin complementation, luminescence | inhibition, % at 20 µM | actives 0.32% (n = 330,000) | AID 2521;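 active = inhibition above about 40% at 20 µM, limit read from the data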;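 note: cells challenged with 10 nM apelin-13 agonist together with compound; plate controls were apelin-13 plus DMSO wells for no effect and DMSO wells lacking apelin-13 for full effect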
H9c2 TAG inh: inhibitors of triacylglycerol accumulation | H9c2 cells, Nile Red lipid (TAG) fluorescence; cells loaded with 200 µM oleic acid | inhibition, % at 12.5 µM | actives 0.66% (n = 230,000) | AID 651582;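 active = pattern-corrected inhibition of lipid staining of at least 50% with the nuclear-stain viability signal not falling by more than 50%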;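 note: 0% = DMSO wells and 100% = triacsin C control wells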
CCR6 antag: CCR6 (human) receptor antagonism; CHO-K1 CCR6 PathHunter beta-arrestin, luminescence, CCL20-stimulated; inhibition, % at 20 µM; actives 0.49% (n = 340,000);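 active = compounds whose inhibition of the agonist-driven luminescence signal at 20 µM reaches about 50%, limit read from the data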;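 note: cells stimulated with CCL20 at 14 nM final; plate controls were DMSO with CCL20 for no effect and DMSO without agonist for full effect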
APJ agonist: agonists of human APJ apelin receptor | P35414 | CHO-K1 APJ PathHunter beta-arrestin, luminescence; 0% DMSO wells, 100% apelin | activation, % at 20 µM | actives 0.11% (n = 330,000) | AID 2520;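 active = activation more than six SD over the plate average, tested at 20 µM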;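 note: 0% = DMSO alone and 100% = apelin-13 at 10 nM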
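Test system: CHO-K1 APJ beta-arrestin complementation cell line. Amount: cell density 1000 per well. Controls: DMSO negative, 10 nM Apelin-13 positive. Signal: luminescent beta-gal fragment complementation, chemiluminescent substrate. Read-out basis: agonist-driven arrestin binding to APJ. Timing: compound stimulation 90 min at 25 °C, detection 60 min.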
EBI2 antag: EBI2 (human) antagonism. EBI2 beta-arrestin recruitment, luminescence, 7a,25-OHC stimulated. inhibition, % at 5 µM. actives 0.81% (n = 360,000). AID 651636; in the data active = inhibition above about 38%;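 note: enzyme fragment complementation signal reports receptor beta-arrestin coupling in cells; 0% = agonist plus DMSO wells and 100% = wells without agonist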
Target sequence (P32249 whole entry, looked up, the tested form may be a part): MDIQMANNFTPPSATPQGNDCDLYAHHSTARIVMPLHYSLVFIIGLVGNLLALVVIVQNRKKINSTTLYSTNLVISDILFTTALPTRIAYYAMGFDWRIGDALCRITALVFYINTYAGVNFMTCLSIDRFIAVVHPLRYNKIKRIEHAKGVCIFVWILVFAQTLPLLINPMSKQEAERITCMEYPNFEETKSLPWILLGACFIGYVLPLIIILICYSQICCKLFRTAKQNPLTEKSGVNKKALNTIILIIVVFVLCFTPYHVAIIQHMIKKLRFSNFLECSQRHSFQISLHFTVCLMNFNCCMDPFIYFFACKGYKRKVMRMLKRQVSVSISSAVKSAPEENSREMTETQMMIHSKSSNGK
CXCR6 inh: inhibitors of human CXCR6 receptor; CHO-K1 PathHunter CXCR6 beta-arrestin, luminescence; actives 0.36% (n = 360,000); inhibition, % at 20 µM; O00574; in the data active = inhibition above about 34%, passing the limit was not always enough;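 note: antagonist mode with CXCL16 agonist at 10 nM final; 0% = 10 nM CXCL16 with DMSO and 100% = unstimulated wells without agonist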
Target sequence (O00574 whole entry, looked up): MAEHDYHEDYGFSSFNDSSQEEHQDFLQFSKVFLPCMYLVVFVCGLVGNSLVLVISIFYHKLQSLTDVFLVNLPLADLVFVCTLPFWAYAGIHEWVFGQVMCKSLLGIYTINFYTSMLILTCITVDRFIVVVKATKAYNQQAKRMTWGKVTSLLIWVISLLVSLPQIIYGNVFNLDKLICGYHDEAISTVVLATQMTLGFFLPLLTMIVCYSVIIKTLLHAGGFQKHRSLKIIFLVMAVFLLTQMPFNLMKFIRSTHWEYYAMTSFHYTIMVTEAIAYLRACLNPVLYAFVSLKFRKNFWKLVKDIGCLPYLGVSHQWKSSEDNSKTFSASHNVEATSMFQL
EBI2 antag conf: EBI2 (human) antagonism, single concentration confirmation; shares compounds with EBI2 antag; EBI2 beta-arrestin luminescence, 7a,25-OHC antagonism; inhibition, % at 5 µM; actives 29% (n = 2,400);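 active = inhibition of at least 50%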
EBI2 agonist: counter-screen for EBI2 antagonists: EBI2 agonist activity. shares compounds with EBI2 antag. EBI2-expressing cells, agonist mode, luminescence, 60 min; 0% vehicle, 100% 7α,25-dihydroxycholesterol control. activation, % at 5 µM. 2,400 tested, under 10 active. AID 652000;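 active = activation of at least 50%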
bGal cs: counter-screen for EBI2 antagonists: E. coli beta-galactosidase inhibition. actives 1% (n = 2,400). purified beta-galactosidase, luminescent Galacton Star, 15 min. shares compounds with EBI2 antag. AID 652176. inhibition, % at 5 µM;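 active = replicate-average signal at least 3 plate SD below neutral wells, shown as high inhibition, flagging enzyme-inhibiting false positives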;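 note: 0% = DMSO wells with enzyme and 100% = wells lacking enzyme; higher means stronger loss of beta-gal luminescence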
* = called active by the depositor. Rows were chosen to be rich in hits. Some 1.9% of all compounds tested hit in one or more screens of this group.

How did Clc1ccccc1/C=N/NC1=Nc2cccc3cccc1c23 do in these assays?
APJ antag: -4.6; CCR6 antag: 22.7; APJ agonist: -2.6; EBI2 antag: 27.3; CXCR6 inh: 1.5

What do the screens show for `CN1CCN(C(=O)/C=C\c2ccc(Cl)cc2)CC1`?
APJ antag: -4.4; CCR6 antag: -7.1; APJ agonist: -3.3; EBI2 antag: 88.5*; CXCR6 inh: 4.5; EBI2 antag conf: 66.2*; EBI2 agonist: 1.8; bGal cs: 3.5

What do the screens show for `CCN(CC(=O)NCc1ccc(Cl)cc1)C(=O)c1ccc2cc(OC)ccc2c1`?
APJ antag: 4.9; CCR6 antag: 17.5; APJ agonist: 2.0; EBI2 antag: 68.3*; CXCR6 inh: 3.5; EBI2 antag conf: 52.5*; EBI2 agonist: 0.1; bGal cs: -5.2

How did CN1C(=O)/C(=N\OC(=O)c2cccc3ccccc23)c2ccccc21 do in these assays?
APJ antag: 19.9; CCR6 antag: 32.4; APJ agonist: -3.1; EBI2 antag: 27.2; CXCR6 inh: 32.4

Results for CCC(=O)/C=C1/Sc2ccc(OC)cc2N1CCO ?
APJ antag: 2.5; H9c2 TAG inh: -1.2; CCR6 antag: 19.7; APJ agonist: -2.7; EBI2 antag: -0.3; CXCR6 inh: 0.1

How did COc1ccccc1C(NC(=O)C1CCN(CCOc2ccc3ccccc3c2)CC1)c1ccccn1 (centres undefined) do in these assays?
H9c2 TAG inh: 4.6; EBI2 antag: 44.6*; CXCR6 inh: 15.9; EBI2 antag conf: 18.1; EBI2 agonist: -0.2; bGal cs: 7.8

Results for CCCN1CCc2c(sc3nc(SCC)n(-c4ccc(OC)cc4)c(=O)c23)C1 ?
APJ antag: 10.4; CCR6 antag: 10.3; APJ agonist: -2.1; EBI2 antag: 1.2; CXCR6 inh: 9.4

What do the screens show for `O=C(Nc1ccc2ccccc2c1)c1ccc(NS(=O)(=O)c2ccc(Br)s2)cc1`?
APJ antag: -31.9; CCR6 antag: 0.8; APJ agonist: 2.7; EBI2 antag: 44.2*; CXCR6 inh: -7.1; EBI2 antag conf: 15.0; EBI2 agonist: 0.5; bGal cs: 3.4

How did COc1ccc(OC)c(S(=O)(=O)n2ccc(C)n2)c1 do in these assays?
APJ antag: 4.4; H9c2 TAG inh: -0.6; CCR6 antag: -1.0; APJ agonist: -3.2; EBI2 antag: 0.3; CXCR6 inh: 22.8

Results for CCc1nc2ccc(C(=O)NCCOc3ccc(OC)cc3)cn2c1N(C)Cc1ccc(N(C)C)cc1 ?
H9c2 TAG inh: 19.4; EBI2 antag: 49.1*; CXCR6 inh: 16.5; EBI2 antag conf: 22.8; EBI2 agonist: -1.2; bGal cs: -7.5

How did CCCc1nc2ccccc2c(=O)n1CCc1ccccc1 do in these assays?
APJ antag: 7.0; CCR6 antag: 15.8; APJ agonist: -1.5; EBI2 antag: 14.2; CXCR6 inh: 2.7

What do the screens show for `O=C(CCNC(=O)C1CCN(S(=O)(=O)c2ccc(F)cc2)CC1)Nc1nccs1`?
APJ antag: 13.7; CCR6 antag: 11.2; APJ agonist: -1.1; EBI2 antag: 5.8; CXCR6 inh: 7.8

Results for S=C(NCc1ccc(Cl)cc1Cl)NC1CCCCC1 ?
APJ antag: -2.8; CCR6 antag: 29.6; APJ agonist: 1.0; EBI2 antag: -5.3; CXCR6 inh: 2.6

What do the screens show for `CNC(=S)N1N=C(c2ccc(C)cc2)CC1c1ccc(Cl)cc1` (centres undefined)?
APJ antag: 13.3; H9c2 TAG inh: 20.3; CCR6 antag: -2.2; APJ agonist: 0.8; EBI2 antag: 73.3*; CXCR6 inh: 6.7; EBI2 antag conf: 61.6*; EBI2 agonist: -0.7; bGal cs: -6.5

How did CC(=O)N1c2ccc(S(=O)(=O)NCC3CCC(C(=O)NCc4ccc(C)cc4)CC3)cc2CC1C (centres undefined) do in these assays?
APJ antag: 9.3; CCR6 antag: 15.7; APJ agonist: 6.6; EBI2 antag: 57.1*; CXCR6 inh: 0.8; EBI2 antag conf: 45.9; EBI2 agonist: -0.1; bGal cs: 6.9

Results for COc1ccc(-n2c(Cc3cccn3C)nnc2SCC(=O)Nc2cccc(Cl)c2)cc1 ?
APJ antag: 4.3; CCR6 antag: -6.9; APJ agonist: -1.6; EBI2 antag: 47.1*; CXCR6 inh: 4.7; EBI2 antag conf: 22.6; EBI2 agonist: -0.7; bGal cs: 9.0

Results for CN(C)c1cccc(C(=O)Nc2cccc(S(=O)(=O)NC3=NCCC3)c2)c1 ?
APJ antag: 19.3; H9c2 TAG inh: -6.6; CCR6 antag: 19.8; APJ agonist: -0.3; EBI2 antag: 9.2; CXCR6 inh: 5.5

Results for Cc1cc(C)n(-c2ccc(C(=O)N3CCN(S(=O)(=O)c4ccc(Br)cc4Cl)CC3)cc2)n1 ?
H9c2 TAG inh: 0.4; EBI2 antag: 92.0*; CXCR6 inh: -4.9; EBI2 antag conf: 65.3*; EBI2 agonist: -1.2; bGal cs: -14.9

What do the screens show for `O=C(NC1CC1)c1cc(=S)[nH]c2ccccc12`?
APJ antag: -8.7; H9c2 TAG inh: 3.4; CCR6 antag: 3.6; APJ agonist: 2.1; EBI2 antag: -0.6; CXCR6 inh: -6.6

What do the screens show for `CCN1C[C@@H]2[C@@H]3C(=O)N(Cc4ccccc4)C(=O)[C@@H]3[C@](CC)(C1=O)N2C(=O)c1ccc(F)cc1`?
H9c2 TAG inh: 14.4; CCR6 antag: -10.7; EBI2 antag: 4.9; CXCR6 inh: 1.8

How did CCc1nc2ccc(C(=O)NCCOc3ccc(OC)cc3)cn2c1N(CC)Cc1ccc(OC)c(OC)c1 do in these assays?
H9c2 TAG inh: 18.9; EBI2 antag: 57.7*; CXCR6 inh: 0.7; EBI2 antag conf: 37.5; EBI2 agonist: -1.7; bGal cs: -8.6
